Laboratory results taken from ChEMBL document CHEMBL3272063, “Potential antitumor agents. 13. 4-Methyl-5-amino-1-formylisoquinoline thiosemicarbazone” (J Med Chem, 1976).
Activity calls are given as the source filed them. The calls are words filed in the database; no cut-off is given here.

Key:
[1] = Antitumor activity against mouse S180A cells allografted in CD-1 mouse assessed as dose required for maximum increase in mouse survival administered qd for 6 days; assay type: functional
[2] = Antitumor activity against mouse S180A cells allografted in CD-1 mouse assessed as average survival at maximum effective dose administered qd for 6 days (reference value: 12.6 +/- 0.6 days); assay type: functional
Mus musculus = assay: Toxicity in CD-1 mouse allografted with mouse S180A cells assessed as change in body weight at maximum effective dose administered qd for 6 days (reference value: 18.2%); assay type: organism-based; details: 144 h
[3] = Antitumor activity against mouse S180A cells allografted in CD-1 mouse assessed as average survival at maximum effective dose administered qd for 6 days relative to control; assay type: functional
S180A = assay: Antitumor activity against mouse S180A cells allografted in CD-1 mouse assessed as increase in mouse survival administered qd for 6 days; assay type: functional, cell-based
In short: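 Adult female CD-1 mice given Sarcoma 180 ascites cells taken from a donor mouse carrying a 7-day tumor. Drug dosed once daily for six consecutive days, starting 24 h after implantation, across 5-100 mg/kg/day. Read-out is average survival time, with mice alive at 50 days counted as 50-day survivors. %T/C = treated/control × 100. Value reported at the maximum effective daily dose.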

Rattus norvegicus [4] = organism: Rattus norvegicus; assay: Inhibition of ribonucleoside-diphosphate reductase in rat hepatoma cells relative to 4-(m-amino)phenyl-2-formylpyridine thiosemicarbazone; assay type: cell-based
Rattus norvegicus [5] = organism: Rattus norvegicus; assay: Inhibition of ribonucleoside-diphosphate reductase in rat hepatoma cells relative to 5-hydroxy-2-formylpyridine thiosemicarbazone; assay type: cell-based

SMILES	Activity [1] [mg/kg]	Survival [2] [days]	Activity (Mus musculus) [%]	T/C [3] [%]	Activity (S180A)	fold change (FC) (Rattus norvegicus [4])	fold change (FC) (Rattus norvegicus [5])
N/C(S)=N/N=C/c1ccc(O)cn1	60	30.4	-3.3	241			
Cc1cnc(/C=N/NC(N)=S)c2cccc([N+](=O)[O-])c12					inactive		
NC(=S)N/N=C/c1nccc2ccccc12	40	39.2	-5.1	311			
NC(=S)N/N=C/c1nccc2c(N)cccc12	40	37.3	-8.5	296			
Cc1cnc(/C=N/NC(N)=S)c2cccc(N)c12	10	38.2	-4.8	303		2	60
